# Paper PMC3698492 (Scientific Reports, 2013)
# Tests used:
# 5-HT7 = target: T1, 5-HT7 (Drosophila melanogaster, UniProt P20905); experiment: Calcium imaging of receptor expressed in HEK-293T cells; assay type: cell-based; conditions: 100 μM metitepine; stated for all 5-HT receptors
# T1 sequence (P20905 1-564): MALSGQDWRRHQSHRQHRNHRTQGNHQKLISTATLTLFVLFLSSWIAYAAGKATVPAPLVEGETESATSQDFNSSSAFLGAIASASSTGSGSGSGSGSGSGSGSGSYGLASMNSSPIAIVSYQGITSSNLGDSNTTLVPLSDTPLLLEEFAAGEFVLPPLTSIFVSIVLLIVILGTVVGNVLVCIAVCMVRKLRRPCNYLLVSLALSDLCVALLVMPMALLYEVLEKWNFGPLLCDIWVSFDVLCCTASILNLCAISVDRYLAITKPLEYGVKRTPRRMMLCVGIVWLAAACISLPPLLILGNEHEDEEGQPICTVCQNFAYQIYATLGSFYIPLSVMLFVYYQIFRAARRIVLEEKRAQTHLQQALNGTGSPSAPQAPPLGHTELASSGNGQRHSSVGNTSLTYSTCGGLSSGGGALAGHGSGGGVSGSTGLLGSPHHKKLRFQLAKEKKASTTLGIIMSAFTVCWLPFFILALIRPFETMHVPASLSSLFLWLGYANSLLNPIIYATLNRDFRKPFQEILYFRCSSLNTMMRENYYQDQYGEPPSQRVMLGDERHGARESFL
# 5-HT1A = target: T2, 5-HT1A (Drosophila melanogaster, UniProt P28285); experiment: as above; assay type: cell-based; conditions: 100 μM metitepine; stated for all 5-HT receptors
# T2 sequence (P28285 1-834): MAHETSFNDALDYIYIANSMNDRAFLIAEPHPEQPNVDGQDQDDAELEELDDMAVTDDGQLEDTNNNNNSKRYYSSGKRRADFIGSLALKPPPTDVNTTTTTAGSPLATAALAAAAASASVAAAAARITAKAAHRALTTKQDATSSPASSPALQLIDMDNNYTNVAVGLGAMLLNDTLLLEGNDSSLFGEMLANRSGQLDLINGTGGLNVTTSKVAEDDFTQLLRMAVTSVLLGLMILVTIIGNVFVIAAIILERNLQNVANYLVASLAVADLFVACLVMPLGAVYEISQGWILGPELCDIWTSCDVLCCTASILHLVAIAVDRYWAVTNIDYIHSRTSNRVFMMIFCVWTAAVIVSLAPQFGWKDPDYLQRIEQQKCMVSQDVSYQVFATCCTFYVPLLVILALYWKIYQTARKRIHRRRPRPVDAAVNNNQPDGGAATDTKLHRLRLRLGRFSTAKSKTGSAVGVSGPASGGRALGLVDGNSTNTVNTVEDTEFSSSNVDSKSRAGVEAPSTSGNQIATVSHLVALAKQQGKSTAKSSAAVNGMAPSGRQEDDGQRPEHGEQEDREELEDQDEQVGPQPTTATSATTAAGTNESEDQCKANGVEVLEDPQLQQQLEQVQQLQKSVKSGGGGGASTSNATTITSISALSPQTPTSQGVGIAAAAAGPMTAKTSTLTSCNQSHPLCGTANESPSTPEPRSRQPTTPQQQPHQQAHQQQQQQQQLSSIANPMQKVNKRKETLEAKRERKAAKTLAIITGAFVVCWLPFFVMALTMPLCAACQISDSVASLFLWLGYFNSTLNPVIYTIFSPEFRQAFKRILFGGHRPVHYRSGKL
# HEK-293T cells = experiment: ATP control after metitepine treatment; assay type: cell-based; conditions: 100 μM metitepine; ATP activated all cells afterwards
# 5-HT2A = target: T3, 5-HT2A (Drosophila melanogaster, UniProt Q9VN38); experiment: Calcium imaging of receptor expressed in HEK-293T cells; assay type: cell-based; conditions: 100 μM metitepine; stated for all 5-HT receptors
# T3 sequence (Q9VN38 1-868): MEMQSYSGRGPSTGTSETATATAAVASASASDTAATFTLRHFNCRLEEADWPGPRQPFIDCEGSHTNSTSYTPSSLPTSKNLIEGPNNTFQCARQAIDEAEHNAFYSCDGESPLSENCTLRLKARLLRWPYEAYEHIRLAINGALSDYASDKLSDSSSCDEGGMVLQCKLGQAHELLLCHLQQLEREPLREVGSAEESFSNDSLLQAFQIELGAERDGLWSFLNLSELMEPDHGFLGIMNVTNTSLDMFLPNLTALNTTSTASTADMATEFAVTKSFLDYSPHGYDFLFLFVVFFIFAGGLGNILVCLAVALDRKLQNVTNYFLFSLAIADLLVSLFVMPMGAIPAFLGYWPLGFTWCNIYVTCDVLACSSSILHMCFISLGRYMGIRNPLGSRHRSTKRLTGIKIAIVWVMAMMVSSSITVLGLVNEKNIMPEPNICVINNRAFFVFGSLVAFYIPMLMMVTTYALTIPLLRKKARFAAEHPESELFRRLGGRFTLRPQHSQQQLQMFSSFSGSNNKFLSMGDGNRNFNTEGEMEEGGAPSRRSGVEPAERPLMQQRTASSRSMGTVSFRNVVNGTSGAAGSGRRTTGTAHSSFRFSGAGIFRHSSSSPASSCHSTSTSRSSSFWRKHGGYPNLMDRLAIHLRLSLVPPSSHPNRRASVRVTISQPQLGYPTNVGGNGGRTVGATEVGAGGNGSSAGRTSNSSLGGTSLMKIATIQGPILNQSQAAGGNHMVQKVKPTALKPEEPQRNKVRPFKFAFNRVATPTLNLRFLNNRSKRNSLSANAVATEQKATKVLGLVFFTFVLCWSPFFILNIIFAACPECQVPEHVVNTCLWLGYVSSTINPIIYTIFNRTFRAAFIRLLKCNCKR
# Drosophila larvae [1] = experiment: Solid food feeding assay; assay type: in vivo, Drosophila melanogaster
# Procedure, shortened: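 Larvae aged 0–2 h were fed 17 h at 25°C and 70% humidity on cornmeal-agar-molasses food containing 0.05% bromophenol blue plus solvent or test compound. Individual larvae were imaged, and digestive-tract optical density was measured. Values were normalized to same-day solvent-treated larvae and reported as mean ± s.e.m.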
# C. elegans = conditions: different small molecule screen; cited from earlier work
# 5-HT1B = target: T4, 5-HT1B (Drosophila melanogaster, UniProt P28286); experiment: Calcium imaging of receptor expressed in HEK-293T cells; assay type: cell-based
# T4 sequence (P28286 1-617): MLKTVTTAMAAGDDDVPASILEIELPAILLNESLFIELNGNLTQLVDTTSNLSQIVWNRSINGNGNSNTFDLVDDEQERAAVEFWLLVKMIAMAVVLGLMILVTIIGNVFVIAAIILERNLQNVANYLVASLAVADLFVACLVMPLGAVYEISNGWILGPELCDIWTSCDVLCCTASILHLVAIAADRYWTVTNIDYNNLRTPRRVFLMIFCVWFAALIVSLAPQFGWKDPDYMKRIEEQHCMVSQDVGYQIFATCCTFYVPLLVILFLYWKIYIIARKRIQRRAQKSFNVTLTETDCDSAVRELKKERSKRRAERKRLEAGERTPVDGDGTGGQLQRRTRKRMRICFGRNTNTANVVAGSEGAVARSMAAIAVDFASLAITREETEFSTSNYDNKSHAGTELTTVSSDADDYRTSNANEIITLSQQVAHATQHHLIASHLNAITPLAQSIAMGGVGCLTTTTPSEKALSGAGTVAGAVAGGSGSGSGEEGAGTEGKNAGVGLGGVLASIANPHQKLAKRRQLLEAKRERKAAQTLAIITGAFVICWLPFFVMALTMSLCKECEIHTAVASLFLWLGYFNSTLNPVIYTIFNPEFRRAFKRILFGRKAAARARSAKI
# Drosophila larvae [2] = experiment: Larval locomotion; assay type: in vivo, Drosophila melanogaster
# [3] = tested on: Drosophila first instar larvae; experiment: Liquid food feeding assay; assay type: in vivo, Drosophila melanogaster; conditions: for dose-response verification: 14 secondary screen hits chosen for dose-response curve
# 5-HT2B = target: T5, 5-HT2B (Drosophila melanogaster, UniProt Q8INQ6); experiment: Calcium imaging of receptor expressed in HEK-293T cells; assay type: cell-based; conditions: 100 μM metitepine; stated for all 5-HT receptors
# T5 sequence (Q8INQ6 1-904): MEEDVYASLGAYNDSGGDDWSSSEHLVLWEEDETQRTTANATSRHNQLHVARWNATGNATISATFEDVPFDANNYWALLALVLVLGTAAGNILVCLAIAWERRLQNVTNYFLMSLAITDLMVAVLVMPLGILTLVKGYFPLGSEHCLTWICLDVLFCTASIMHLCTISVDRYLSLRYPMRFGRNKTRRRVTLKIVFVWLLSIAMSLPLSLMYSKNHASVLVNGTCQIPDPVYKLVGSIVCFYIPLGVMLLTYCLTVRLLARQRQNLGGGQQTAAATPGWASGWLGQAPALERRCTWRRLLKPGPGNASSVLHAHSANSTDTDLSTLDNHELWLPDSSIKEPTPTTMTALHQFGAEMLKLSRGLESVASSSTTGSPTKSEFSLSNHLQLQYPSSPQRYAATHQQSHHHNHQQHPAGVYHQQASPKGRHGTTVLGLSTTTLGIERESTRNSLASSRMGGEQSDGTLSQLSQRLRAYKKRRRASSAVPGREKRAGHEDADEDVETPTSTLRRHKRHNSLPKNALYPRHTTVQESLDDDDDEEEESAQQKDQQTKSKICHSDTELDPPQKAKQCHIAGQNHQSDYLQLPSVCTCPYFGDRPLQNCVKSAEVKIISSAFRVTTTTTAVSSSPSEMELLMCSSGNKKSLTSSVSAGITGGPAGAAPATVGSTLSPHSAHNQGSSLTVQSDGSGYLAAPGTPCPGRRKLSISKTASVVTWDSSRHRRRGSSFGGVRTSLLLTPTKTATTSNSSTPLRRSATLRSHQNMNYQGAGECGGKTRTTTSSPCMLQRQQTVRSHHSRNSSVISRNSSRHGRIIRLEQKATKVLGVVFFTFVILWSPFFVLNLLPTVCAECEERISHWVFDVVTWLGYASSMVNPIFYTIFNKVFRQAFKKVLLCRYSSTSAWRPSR
"larval locomotion (Drosophila larvae [2]; at concentrations as low as 10 μM, data not shown)",Compound,responses to 5-HT in presence of drug (5-HT7),responses to 5-HT in presence of drug (5-HT1A),cell survival after treatment (HEK-293T cells),responses to 5-HT in presence of drug (5-HT2A),"solid food accumulation in digestive tract (Drosophila larvae [1]; cornmeal-agar-molasses diet with bromophenol blue, 100 μM (Fig. 3a))","threshold efficacy dose (Drosophila larvae [1]; solid food with bromophenol blue, optical density of gut) [µM]",lifespan (C. elegans),IC50 (5-HT1B) [µM],"responses to 5-HT in presence of drug (5-HT1B; 100 μM metitepine, stated for all 5-HT receptors)","crawling speed (Drosophila larvae [2]; 100 μM in solid food, 17 hours, agar surface)",food accumulation immediately after exposure ([3]; 0-h recovery),dose-response verification [3],anorectic effect 4 hours after treatment ([3]; 4 h recovery),"food intake 24 hours after treatment ([3]; 24 h recovery, rebound from drug-induced fasting)","threshold concentration for efficacy ([3]; liquid food with fluorescein, increasing effects at 50 and 100 μM) [µM]",duration of anorectic effect after treatment ([3]; recovery time course after metitepine treatment) [h],responses to 5-HT in presence of drug (5-HT2B),"feeding in pilot screen ([3]; pilot screen, tested individually at 20 μg/ml, data not shown)"
,CSc1ccc2c(c1)C(N1CCN(C)CC1)Cc1ccccc1S2 (centres unmarked) [Metitepine],dramatically suppressed or completely abolished,dramatically suppressed or completely abolished,did not kill the cells,dramatically suppressed or completely abolished,accumulated less solid food,50,extends lifespan,58,dramatically suppressed or completely abolished,crawled at the same speed as solvent treated controls,reduced food accumulation,showed reliable dose-dependent responses,not evident,ate significantly more,10,2,dramatically suppressed or completely abolished,
,C[C@@H]1C[C@@H]([C@H](O)CC2CC(=O)NC(=O)C2)C(=O)[C@@H](C)C1 [cycloheximide],,,,,,,,,,,,,,,,,,inhibited feeding
dramatically reduced larval locomotion,COC(=O)[C@H]1[C@H]2C[C@@H]3c4[nH]c5cc(OC)ccc5c4CCN3C[C@H]2C[C@@H](OC(=O)c2cc(OC)c(OC)c(OC)c2)[C@@H]1OC [Reserpine],,,,,,,,,,,,showed reliable dose-dependent responses,,,,,,
